Measured values from the RNAGym collection of RNA variant scans (doi:10.1002/anie.201605470).

B1: Osa-1-4 twister ribozyme (parent)
chain: CCGCCUAACACUGCCAAUGCCGGUCCCAAGCCCGGAUAAAAGUGGAGGGGGCGG

Variants of: B1
Experiment: self-cleavage, relative activity (ratio to wild type); higher = more cleavage; co-transcriptional
Outline: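 A DNA template for a 54-nucleotide Oryza sativa twister ribozyme was synthesised with 97 % wild-type base and 1 % of each other base at the 48 positions downstream of the cleavage site. It was transcribed in vitro for 2 h at 37 °C, allowing co-transcriptional self-cleavage, then reverse-transcribed with a template-switching oligonucleotide, PCR-amplified and deep-sequenced. Cleavage status was scored from reads with or without upstream sequence. Relative activity is fraction cleaved normalised to wild type.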

Variant | self-cleavage
C52G G47U | 0.29
C52G G30A | 0.06
C52G G30U | 0.05
C52G G30C | 0.07
C52U G49A | 0.21
C52U G49U | 0.15
C52U G49C | 0.07
C52G U12C | 0.58
C52G U12A | 0.85
C52G U12G | 0.32
G50U U37C | 1.06
G50U U37G | 1.04
G50U U37A | 0.85
G51U G53C | 0.05
G51U G53U | 0.12
G51U G53A | 0.19
C52A G49C | 0.08
C52A G49A | 0.21
C52A G49U | 0.1
C52U G50C | 0.57
C52U G50A | 0.97
C52U G50U | 0.98
G53U U18A | 0.41
G53U U18G | 0.39

Variant | self-cleavage
G53U U18C | 0.3
C52A U24G | 0.04
C52A U24A | 0.14
C52A U24C | 0.18
C52G G48A | 0.13
C52G G48U | 0.09
C52G G48C | 0.1
C52G U18C | 0.93
C52G U18G | 0.86
C52G U18A | 0.91
C52U G45C | 0.07
C52U G45U | 0.17
C52U G45A | 0.54
C52U G48C | 0.11
C52U G48U | 0.11
C52U G48A | 0.15
C52A U18G | 0.82
C52A U18C | 0.93
C52A U18A | 0.93
C52G C9U | 0.85
C52G C9G | 0.86
C52G C9A | 0.57
C52G G42U | 0.14
C52G G42A | 0.75

Variant | self-cleavage
C52G G42C | 0.22
G51C U18G | 0.13
G51C U18A | 0.12
G51C U18C | 0.13
C52U G13C | 0.01
C52U G13A | 0.14
C52U G13U | 0.05
C52A G35C | 0.22
C52A G35A | 0.8
C52A G35U | 0.81
C52U G34A | 0.93
C52U G34C | 0.65
C52U G34U | 0.85
C52G G51U | 0.48
C52G G51C | 0.41
C52G G51A | 0.84
C52U G19U | 0.48
C52U G19C | 0.18
C52U G19A | 0.93
C52U U18G | 0.86
C52U U18C | 1
C52U U18A | 0.97
C52A U37A | 0.9
C52A U37C | 1.02

Variant | self-cleavage
C52A U37G | 1.06
G53C U12A | 0.07
G53C U12C | 0.05
G53C U12G | 0.04
G51U U24A | 0.05
G51U U24C | 0.05
G51U U24G | 0.02
C52U G42C | 0.39
C52U G42A | 0.91
C52U G42U | 0.13
C52A G51C | 0.43
C52A G51U | 0.48
C52A G51A | 0.9
G51C U37G | 0.18
G51C U37A | 0.08
G51C U37C | 0.14
G51C U24A | 0.04
G51C U24G | 0.02
G51C U24C | 0.04
C52U G30U | 0.04
C52U G30C | 0.04
C52U G30A | 0.04
C52G G50C | 0.09
C52G G50U | 0.24

Variant | self-cleavage
C52G G50A | 0.85
G51A G54C | 0.95
G51A G54U | 0.83
G51A G54A | 0.85
G51A U18A | 0.62
G51A U18C | 0.46
G51A U18G | 0.64
C52U G44C | 1.05
C52U G44A | 1
C52U G44U | 1.02
C52G G22A | 0.75
C52G G22U | 0.35
C52G G22C | 0.09
G53A U43G | 0.37
G53A U43C | 0.43
G53A U43A | 0.64
C52G U37G | 1.02
C52G U37A | 0.81
C52G U37C | 1.05
C52U G51U | 0.54
C52U G51A | 0.88
C52U G51C | 0.13
G51C U12G | 0.05
G51C U12A | 0.05

Variant | self-cleavage
G51C U12C | 0.04
G51U U18C | 0.29
G51U U18G | 0.35
G51U U18A | 0.31
C52A G54A | 0.69
C52A G54C | 0.87
C52A G54U | 0.89
C52G G19C | 0.14
C52G G19A | 0.55
C52G G19U | 0.27
G53U U12G | 0.07
G53U U12C | 0.13
G53U U12A | 0.12
C52A G47C | 0.1
C52A G47A | 0.22
C52A G47U | 0.21
C52A G13U | 0.03
C52A G13A | 0.08
C52A G13C | 0.04
G51A G53C | 0.06
G51A G53U | 0.17
G51A G53A | 0.64
C52G G49C | 0.07
C52G G49U | 0.13

Variant | self-cleavage
C52G G49A | 0.2
C52A G42A | 0.68
C52A G42C | 0.16
C52A G42U | 0.11
G53U G54C | 0.14
G53U G54A | 0.25
G53U G54U | 0.46
C52U C9U | 0.87
C52U C9G | 0.95
C52U C9A | 0.62
C52G G35A | 0.84
C52G G35C | 0.36
C52G G35U | 0.91
G51U U43A | 0.13
G51U U43C | 0.11
G51U U43G | 0.08
C52A G48U | 0.07
C52A G48C | 0.1
C52A G48A | 0.14
G51C U43A | 0.06
G51C U43C | 0.06
G51C U43G | 0.06
G50U U18G | 0.8
